Reference: ChEMBL document CHEMBL3808340, “Development of Novel 1,2,3,4-Tetrahydroquinoline Scaffolds as Potent NF-κB Inhibitors and Cytotoxic Agents” (ACS Med Chem Lett, 2016)

Tests used:
[1] = tested on: RAW264.7; assay: Inhibition of LPS-induced NFkappaB (unknown origin) transcriptional activity expressed in mouse RAW264.7 cells at 100 uM incubated for 16 hrs by SEAP based reporter gene assay relative to control; type: cell-based
[2] = Inhibition of LPS-induced NFkappaB (unknown origin) transcriptional activity expressed in mouse RAW264.7 cells incubated for 16 hrs by SEAP based reporter gene assay; type: cell-based; settings: RAW264.7, 16 h
[3] = species on record: Homo sapiens; assay: Potency index, ratio of PDTC IC50 to compound IC50 for LPS-induced NFkappaB (unknown origin) transcriptional activity expressed in mouse RAW264.7 cells; type: cell-based
[4] = species on record: Homo sapiens; assay: Potency index, ratio of KL-1156 IC50 to compound IC50 for LPS-induced NFkappaB (unknown origin) transcriptional activity expressed in mouse RAW264.7 cells; type: cell-based
[5] = tested on: NCI-H23; assay: Cytotoxicity against human NCI-H23 cells after 72 hrs by sulforhodamine B assay; type: functional; settings: NCI-H23, 72 h
Outline: (§1)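 Sulforhodamine B staining following the NCI (USA) protocol was used to estimate cell number indirectly in six human cancer lines. GI50 is the concentration giving a 50% decrease in net cell growth, reported as the mean of three experiments.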

[6] = tested on: ACHN; assay: Cytotoxicity against human ACHN cells after 72 hrs by sulforhodamine B assay; type: functional; outline: as §1
[7] = tested on: MDA-MB-231; assay: Cytotoxicity against human MDA-MB-231 cells after 72 hrs by sulforhodamine B assay; type: functional; settings: MDA-MB-231, 72 h; outline: as §1
[8] = Cytotoxicity against human PC3 cells after 72 hrs by sulforhodamine B assay; type: functional; settings: PC-3, 72 h; outline: as §1
[9] = Cytotoxicity against human NUGC3 cells after 72 hrs by sulforhodamine B assay; type: functional; settings: NUGC-3, 72 h; outline: as §1
[10] = Cytotoxicity against human HCT15 cells after 72 hrs by sulforhodamine B assay; type: functional; settings: HCT-15, 72 h; outline: as §1

Row | IC50 [2] [µM] | Structure (SMILES) | inhibition [1] [%] | Ratio IC50 [3] | Ratio IC50 [4] | GI50 [5] [µM] | GI50 [6] [µM] | GI50 [7] [µM] | GI50 [8] [µM] | GI50 [9] [µM] | GI50 [10] [µM]
1 | 1.4 | O=C(Nc1ccccc1O)C1CCc2ccccc2N1C(=O)c1ccccc1 (stereo not given) | > 100 | 26 | 37 | 3.49 | 4.26 | 4.21 | 5.69 | 3.78 | 3.83
2 | 27 | CCCCCCCCC(=O)N1c2ccccc2CCC1C(=O)Nc1ccccc1C(F)(F)F (stereo not given) | 63 | – | – | 4.22 | 8.33 | 3.35 | 4.32 | 6.18 | 7.7
3 | 20 | O=C(Nc1cc(C(F)(F)F)cc(C(F)(F)F)c1)C1CCc2ccccc2N1C(=O)c1ccc(Cl)cc1 (stereo not given) | 92 | – | – | 0.889 | 2.57 | 2 | 4.23 | 1.66 | 2.22
4 | 68 | O=C(Nc1ccc(C(F)(F)F)cc1)C1CCc2ccccc2N1 (stereo not given) | 79 | – | – | 25.8 | 25 | 24.2 | 20.3 | 18.6 | 17.6
5 | 20 | CCCC(=O)N1c2ccccc2CCC1C(=O)Nc1cc(C(F)(F)F)cc(C(F)(F)F)c1 (stereo not given) | 88 | – | – | 15 | 13.9 | 15.2 | 18.6 | 14.4 | 21.9
6 | 20 | O=C(Nc1ccccc1O)C1CCc2ccccc2N1C(=O)c1ccc(Cl)cc1 (stereo not given) | 82 | – | – | 19.2 | 19.6 | 19.6 | 25.1 | 13.4 | 20.2
7 | 29 | O=C(Nc1cc(C(F)(F)F)cc(C(F)(F)F)c1)C1CCc2ccccc2N1C(=O)c1ccccc1 (stereo not given) | 66 | – | – | 2.13 | 2.92 | 2.43 | 3.5 | 1.68 | 3.54
8 | 2.7 | O=C(Nc1ccccc1C(F)(F)F)C1CCc2ccccc2N1C(=O)c1ccc(Cl)cc1 (stereo not given) | 92 | 13 | 19 | 0.307 | 0.824 | 0.533 | 0.786 | 0.551 | 0.839
9 | 83 | O=C(Nc1ccccc1O)C1CCc2ccccc2N1 (stereo not given) | 57 | – | – | 2.23 | 3.99 | 5.26 | 4.31 | 2.68 | 5.61
10 | 78 | O=C(Nc1ccccc1O)C1CCc2ccccc2N1C(=O)c1cccc(Cl)c1 (stereo not given) | 58 | – | – | 11.6 | 17.2 | 10.6 | 23.3 | 11 | 23.1
11 | 23 | O=C(Nc1cc(C(F)(F)F)cc(C(F)(F)F)c1)C1CCc2ccccc2N1C(=O)c1ccccc1Cl (stereo not given) | 90 | – | – | 2.08 | 4.7 | 5.25 | 8.04 | 1.93 | 4.05
12 | 65 | O=C(Nc1ccc(O)cc1)C1CCc2ccccc2N1 (stereo not given) | 64 | – | – | > 100 | > 100 | > 100 | > 100 | > 100 | > 100
13 | 20 | O=C(Nc1ccccc1O)C1CCc2ccccc2N1C(=O)c1ccccc1Cl (stereo not given) | 78 | – | – | 46.9 | 44.2 | 47.4 | 60 | 36.8 | 44.9
14 | 23 | CC(=O)N1c2ccccc2CCC1C(=O)Nc1cc(C(F)(F)F)cc(C(F)(F)F)c1 (stereo not given) | 85 | – | – | > 70 | > 70 | > 70 | > 70 | > 70 | > 70
15 | 0.9 | O=C(Nc1ccccc1C(F)(F)F)C1CCc2ccccc2N1C(=O)c1ccccc1Cl (stereo not given) | 82 | 41 | 58 | 2.15 | 3.9 | 2.53 | 5.14 | 2.73 | 4.22
16 | 0.7 | O=C(Nc1ccccc1C(F)(F)F)C1CCc2ccccc2N1C(=O)c1cccc(Cl)c1 (stereo not given) | 90 | 53 | 75 | 0.292 | 0.526 | 0.288 | 0.729 | 0.754 | 0.797
17 | 20 | CCC(=O)N1c2ccccc2CCC1C(=O)Nc1cc(C(F)(F)F)cc(C(F)(F)F)c1 (stereo not given) | 91 | – | – | 7.82 | 7.72 | 7.28 | 8.54 | 7.22 | 7.62
18 | 60 | O=C(Nc1ccccc1)C1CCc2ccccc2N1 (stereo not given) | 85 | – | – | 97.1 | 72.9 | 108 | 110 | 59 | 109
19 | 26 | O=C(Nc1cc(C(F)(F)F)cc(C(F)(F)F)c1)C1CCc2ccccc2N1 (stereo not given) | > 100 | – | – | 8.41 | 8.19 | 8.27 | 8.12 | 8.76 | 8.7
